This is a sample that favours compounds with a hit; in the whole collection about 1.9% have one here.
DNMT1 block = DNMT1 (human) enzyme inhibition; AID 588458; inhibition (reported as % activation of signal), % at 10 µM; DNMT1 molecular beacon, Hinp1I cleavage, fluorescence; P26358; 0.83% of 360,000 active; in the data active means inhibition above about 50%
CSN inh = CSN deneddylation inhibition; Purified CSN, SCF-Nedd8-OG deneddylation, fluorescence polarization; 0.38% of 360,000 active; inhibition, % at 12.5 µM; Q92905;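 active means pattern-corrected inhibition above about 35%, with an unprinted fluorescence ratio check between 0.5 and 1.5, limit read from the data, passing the limit was not always enough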;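 further: 0% = enzyme with substrate and 100% = substrate without enzyme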
Target sequence (Q92905 whole entry, looked up, one chain of several): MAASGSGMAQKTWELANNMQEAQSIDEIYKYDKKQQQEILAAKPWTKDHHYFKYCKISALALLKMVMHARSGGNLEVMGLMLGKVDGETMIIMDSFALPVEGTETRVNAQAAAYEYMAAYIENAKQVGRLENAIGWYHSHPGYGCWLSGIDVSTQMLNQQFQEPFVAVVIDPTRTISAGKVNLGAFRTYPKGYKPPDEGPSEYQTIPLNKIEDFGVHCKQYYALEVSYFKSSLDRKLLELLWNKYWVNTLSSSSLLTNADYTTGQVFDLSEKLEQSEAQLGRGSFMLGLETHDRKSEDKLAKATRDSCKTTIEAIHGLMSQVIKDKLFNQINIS
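test system = HEK293T-derived human Csn5 enzyme | amount = 0.24 nM Csn5 enzyme, final concentration | medium = Tris/NaCl/DTT buffer, pH 7.5 | schedule = 90 min reaction at room temperature | signal = FP | evaluation = inhibition of Csn5 cleavage, % | compound dosing = single dose of 12.5 µM compound with 0.25% DMSO | probe or stimulus = 10 nM SCFSkp2-Nedd8OG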
STEP inh = inhibitors of human striatal-enriched phosphatase STEP; P54829; recombinant STEP, OMFP fluorogenic substrate, fluorescence; inhibition, % at 20 µM; 0.25% of 360,000 active; AID 588621;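 active means inhibition at 20 µM, scaled per plate between control wells, above about 37%, limit read from the data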;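 further: 0% = DMSO with enzyme and substrate and 100% = substrate only without enzyme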
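material = STEP tyrosine phosphatase | reagent = fluorogenic phosphatase substrate OMFP at 25 µM final | doses = single compound dose of 20 µM, 1% DMSO final | schedule = 20 min reaction, room temperature, in the dark | measured by = fluorescence, 480/540 nm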
LMPTP block = blocks human LMPTP phosphatase; P24666; recombinant LMPTP-A, OMFP fluorogenic substrate, fluorescence intensity; inhibition, % at 20 µM; 0.22% of 360,000 active;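 active means compounds that cut the enzyme signal by at least half of the control window in the single-dose screen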;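 further: plate controls were DMSO wells with enzyme plus substrate for no effect and substrate without enzyme for full effect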
Target sequence (P24666 whole entry, looked up): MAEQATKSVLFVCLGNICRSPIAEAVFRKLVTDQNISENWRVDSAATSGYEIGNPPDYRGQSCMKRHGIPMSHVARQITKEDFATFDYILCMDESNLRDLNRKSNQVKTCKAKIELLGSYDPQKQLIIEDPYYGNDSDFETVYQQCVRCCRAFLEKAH
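Assay system: LMPTP-A enzyme. Input: 0.625 nM LMPTP-A final. Probe or stimulus: 400 µM OMFP. Compound dosing: single 20 µM dose. Schedule: 50 min dark incubation at room temperature. Detection: fluorescence intensity of OMFP turnover product. Read-out: percent inhibition versus substrate-only and uninhibited controls. Benchmarks: no-enzyme low control, uninhibited high control.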
Scp1 inh = inhibitors of human Scp-1 phosphatase | inhibition, % at 20 µM | Recombinant Scp1, phosphopeptide, malachite green phosphate absorbance | 0.88% of 340,000 active | AID 493091 | Q9GZU7;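 active means inhibition above about 50% at 20 µM, limit read from the data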;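 further: plate controls were DMSO wells with enzyme for no effect and wells lacking enzyme for full effect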
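Assay system: SCP-1 catalytic fragment, aa 76-261 | Buffer or medium: Tris acetate buffer pH 5.5 with MgCl2 and Tween-20 | Compound: One concentration, 20 µM, with 1.0% DMSO | Also added: Phospho 17-mer peptide substrate | Signal: Absorbance at 630 nm | Incubation: 45 min enzyme reaction at room temperature | Measure: % inhibition of SCP-1 phosphate liberation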
SUMO1 PPI mod = alters human SUMO1 binding to SIM partners; SUMO1 binding to a labelled peptide, TR-FRET, 1 h; inhibition, % at 20 µM; 0.33% of 360,000 active; AID 602429; in the data active means inhibition above about 37%
Target sequence (P63165 whole entry, looked up): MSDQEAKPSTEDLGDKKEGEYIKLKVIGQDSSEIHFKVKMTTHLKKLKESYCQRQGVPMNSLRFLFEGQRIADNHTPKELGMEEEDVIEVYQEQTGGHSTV
Active calls of the source: *; nt = no result given.

SMILES	DNMT1 block	CSN inh	STEP inh	LMPTP block	Scp1 inh	SUMO1 PPI mod
FC(F)(F)c1cc(NC2CCCCC2)ccn1	3	-4	1	-1	2	2
Cc1cccc(NS(=O)(=O)c2ccc(C)c(C(=O)NCCCN3CCOCC3)c2)c1	3	2	-2	-1	10	-1
COc1ccc(-n2nc(C(=O)NCC(=O)NC(C)C)c3ccccc3c2=O)cc1Cl	1	-4	0	-1	5	-22
N=C1/C(=C\c2ccc(-c3ccc(C(=O)O)cc3)o2)C(=O)N=C2SC=C(c3ccccc3)N12	40	50	61*	65*	81*	110*
CCOC(=O)C1CCN(C(=O)CN(c2ccc3c(c2)OCCO3)S(=O)(=O)c2ccccc2)CC1	1	-1	3	-1	-7	-1
CN(CC(=O)Nc1ccc(N2CCOCC2)cc1)C(=O)c1cc(F)c(F)cc1Cl	-1	2	0	-2	-7	4
O=C(CSc1nc(=O)n(CCCN2CCOCC2)c2c1CCC2)Nc1ccccc1F	0	6	1	0	-7	4
O=C(O)c1cn(Cc2ccccc2)c2ccc(Cl)cc2c1=O	-1	-2	-3	24	-9	3
Cc1ccc(O)c(Nc2ncnc3ccc([N+](=O)[O-])cc23)c1	-6	2	-2	1	-1	-26
CNS(=O)(=O)c1cccc(C(=O)OCC(=O)c2ccc(S(=O)(=O)N3CCCCC3)cc2)c1	-14	-2	0	1	-8	-1
CC(C)=C1CCC(C)CC1=NNC(N)=S (stereo not drawn)	1	3	-1	-1	56*	-3
O=C1C=C(c2ccc3cc[nH]c3c2)C[C@@H](c2ccc3c(c2)OCO3)C1	12	4	0	5	67*	-7
O=C(CCN1C(=O)c2cccc3cccc(c23)C1=O)NCc1cccnc1	2	1	-1	-1	-5	-18
Cc1ccc(NC(=O)CSc2ncc3ccccn23)cc1	0	-4	1	0	2	1
O=C(O)c1ccc(OS(=O)(=O)c2ccc(Cl)s2)c(Cl)c1	0	2	1	-1	-6	11
COc1ccccc1CCn1cnc(C)c1CC(C)C	nt	62*	nt	1	nt	2
CCc1cccc(C)c1Nc1nc2ccccc2n2cnnc12	-1	6	-2	1	-15	1
Cc1nnc(N2CCC(C(=O)N3CCCCC3)CC2)c2nn(-c3ccc(Cl)cc3)c(C)c12	1	3	1	0	6	-7
Fc1ccccc1-c1nc(NCCCN2CCOCC2)c2ccccc2n1	1	-1	-4	51*	-3	0
Cc1nc(N)nc(N)c1-c1ccc([N+](=O)[O-])cc1	5	-1	3	67*	2	-21
O=C(c1cc2c(F)cccc2s1)N1CCCC1	0	3	1	-1	-9	-1
O=C1NC[C@@H](Cc2cccc3ccccc23)N(CCc2cccc(F)c2)C1=O	nt	54*	nt	-1	nt	2
Cc1cc([N+](=O)[O-])nn1CCCC(=O)N1CCN(c2ccc(F)cc2)CC1	6	-2	1	-1	3	-4
O=C(CSc1ccc(-c2ccncc2)nn1)c1ccc(Cl)cc1	8	9	3	0	2	51*
COc1ccccc1Cc1c(C2CCCCC2)nc2ccc(Cl)cn12	-4	60*	1	2	nt	-1
SMILES	DNMT1 block	CSN inh	STEP inh	LMPTP block	Scp1 inh	SUMO1 PPI mod
CCCCN1C(=O)C(=O)NC[C@H]1Cc1cccc2ccccc12	nt	51*	nt	-1	nt	10
CC(=O)Oc1cc(C(=O)OCC(=O)N2CCc3ccccc3C2)cc(OC(C)=O)c1OC(C)=O	5	10	6	2	53*	7
C/C(N)=C(/C#N)C(=O)COC(=O)C1CCC(C(C)(C)C)CC1 (stereo not drawn)	5	117*	-1	3	-5	-1
Nc1ccn([C@@H]2O[C@H](CNCc3ccc(C#CCCO)cc3)[C@@H](O)[C@H]2O)c(=O)n1	3	45*	1	-1	nt	-1
CCOc1ccc(S(=O)(=O)Nc2cc(S(=O)(=O)N3CCOCC3)ccc2OC)cc1	-1	0	4	0	-10	0
Cc1ccc(S(=O)(=O)N(C(=O)c2ccncc2)c2ccc(OC(=O)c3ccncc3)c3ccccc23)c(C)c1	-25	-1	1	3	60*	5
Cc1ccc(S(=O)(=O)N2CCOCC2)cc1C(=O)OCC(=O)Nc1ccc2[nH]c(=O)[nH]c2c1	2	0	-1	2	1	82*
CC(Sc1nnc2ccccn12)C(=O)Nc1ccc2c(c1)OCCO2 (stereo not drawn)	-2	-4	-1	0	1	104*
Cc1ccccc1NS(=O)(=O)c1ccc(OCC(=O)NCc2ccccn2)cc1	-3	-6	-1	1	-7	-2
CC1CCN(Cc2nc(-c3ccccc3)no2)CC1	-2	-2	-4	-1	-11	50*
O=C(/C=C/c1ccc(Br)cc1)c1ccco1	7	21	2	1	-9	-1
CCCCC(=O)N1CCN(c2nc3ccc(OCC)cc3s2)CC1	0	63*	1	0	-4	3
COc1cc([N+](=O)[O-])ccc1NC(=O)CSc1ccccn1	-4	-5	0	0	nt	-27
C=CCN(CC=C)Cc1c(O)ccc2c1oc(=O)c1ccccc12	55*	-3	2	5	56*	16
COc1ccc(-c2csc(NC(=S)NC(=O)c3cccs3)n2)cc1OC	-27	20	2	4	-8	44*
NC(=O)NCCCC(=O)NCC(c1ccccc1Cl)c1c[nH]c2ccccc12 (stereo not drawn)	-18	-2	1	0	-11	4
O=C(Nc1cc2c(oc1=O)CCCC2=O)c1cccc(Cl)c1	-3	-1	-7	-1	-2	-18
Cc1ccc(S(=O)(=O)N(C)CC(=O)NCCCn2ccnc2)cc1	0	0	1	-3	-5	3
COCC(=O)Nc1ccccc1C(=O)Nc1ccc(OC)cc1	2	2	0	-1	-5	-2
Clc1ccc2c(N/N=C/c3cccnc3)ccnc2c1	12	-1	-1	7	-3	-10

From PubChem BioAssay
